Experimental data gathered from unrelated publications.
Cell line: Calu-3
Effect on: cell growth or viability

CC(C)[C@H](NC(=O)c1ccccc1NC(=O)c1ccccc1)C(=O)N[C@H](CO)C(C)C
CC50 (MTT; 48 h): > 250 µM

O=C(NCc1ccc(F)cc1)c1cccc(Nc2ccc(-c3ccccc3)nn2)c1
CC50 (MTS; 48 h): > 100 µM

O=C1Nc2cc(C(F)(F)F)ccc2Oc2ccsc21
CC50 (MTT; 72 h): > 100 µM

CCOC(=O)c1c(NCc2ccc(SC)cc2)c2cccc(C)c2[nH]c1=O
CC50 (MTS; 48 h): > 100 µM

COc1cc2ncnc(Nc3ccc(F)c(Cl)c3)c2cc1OCCCN1CCOCC1
CC50 (resazurin): > 60 µM

CN1C(=O)c2ccccc2[S+]([O-])c2cc([N+](=O)[O-])ccc2S1(=O)=O (centres unmarked)
CC50 (MTT; 72 h): > 100 µM

CCC(CC)COC(=O)[C@H](C)N[P@](=O)(OC[C@H]1O[C@@](C#N)(c2ccc3c(N)ncnn23)[C@H](O)[C@@H]1O)Oc1ccccc1
CC50 (MTT; 48 h): ≥ 250 µM

COc1cc(Nc2ccnc3ccc(Br)cc23)cc(OC)c1OC
CC50 (resazurin): > 60 µM

CN(C)C(=O)COC(=O)Cc1ccc(OC(=O)c2ccc(NC(=N)N)cc2)cc1
CC50 (ATP luminescence): > 200 µM

CCS(=O)(=O)N1CC(CC#N)(n2cc(-c3ncnc4[nH]ccc34)cn2)C1
CC50 (resazurin): > 60 µM

O=C(Nc1ccc2c(c1)OCO2)c1nnc(C(=O)N2CCCC(C(=O)NCc3ccccc3)C2)s1 (centres unmarked)
CC50 (MTT; 48 h): 151 µM
